Laboratory results: ChEMBL document CHEMBL3525971 (Drug Metab Dispos, 2011)

Tests used:
[1] = Fraction unbound in pig plasma; type: ADME, cell-free, Sus scrofa
Summary of the method: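 Femoral-vein plasma drawn at 30 and 300 min. […] Unbound and total plasma concentrations measured by HPLC-UV at 210 nm after precipitation and solid-phase extraction, with testosterone as internal standard. Calibration range 0.003-1 µM; fraction unbound taken as Cu/Cp.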

[2] = AUC (0 to 6 hrs) in castrated pig bile at 0.8 mg/kg administered as intrajejunal dose 20 mins after ketoconazole administration by UPLC-tandem mass spectrometry; type: ADME, organism-based, Sus scrofa; design: time < 6 hr, route […], dose 0.8 mg/kg; details: male
[3] = Tmax in castrated pig plasma withdrawn from femoral vein at 0.8 mg/kg administered as intrajejunal dose by UPLC-tandem mass spectrometry; type: ADME, organism-based, Sus scrofa; design: dose 0.8 mg/kg; details: male
Summary of the method: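 Portal, hepatic and femoral vein plasma sampled over 6 h and assayed by UPLC-MS/MS. Tmax read directly from the profiles. Terminal t1/2 calculated as ln2/λz by non- or compartmental analysis; values below LLOQ after Cmax excluded.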

Sus scrofa [4] = assay: Absorption rate constant in castrated pig plasma withdrawn from portal vein at 0.8 mg/kg administered as intrajejunal dose by UPLC-tandem mass spectrometry; type: ADME, organism-based; design: dose 0.8 mg/kg; details: in vivo, other
[5] = Cmax in castrated pig bile at 0.8 mg/kg administered as intrajejunal dose by UPLC-tandem mass spectrometry; type: ADME, organism-based, Sus scrofa; design: dose 0.8 mg/kg; details: male
[6] = Apparent half-life of the terminal disposition phase in castrated pig plasma withdrawn from portal vein at 0.2 mg/kg, iv by UPLC-tandem mass spectrometry; type: ADME, organism-based, Sus scrofa; design: dose 0.2 mg/kg, route intravenous; details: male, read-out: t1/2 lambda z (converted)
Summary of the method: (§1)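 Where ketoconazole was co-dosed, it was given at 10 mg/kg at the same jejunal site 20 min before. Plasma protein-precipitated with acetonitrile and analysed by UPLC-MS/MS (finasteride-d9). AUC0-6h, Cmax and t1/2 (ln2/λz) were derived by non- or compartmental analysis.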

[7] = Drug excretion in castrated pig urine assessed as unchanged drug level at 0.8 mg/kg administered as intrajejunal dose 20 mins after ketoconazole administration measured during 6 hrs sampling by UPLC-tandem mass spectrometry; type: ADME, organism-based, Sus scrofa; design: dose 0.8 mg/kg; details: in vivo, other
Sus scrofa [8] = assay: Absorption rate constant in castrated pig plasma withdrawn from femoral vein at 0.8 mg/kg administered as intrajejunal dose by UPLC-tandem mass spectrometry; type: ADME, organism-based; design: dose 0.8 mg/kg; details: in vivo, other
[9] = AUC (0 to 6 hrs) in castrated pig plasma withdrawn from femoral vein at 0.2 mg/kg, iv by UPLC-tandem mass spectrometry; type: ADME, organism-based, Sus scrofa; design: time < 6 hr, dose 0.2 mg/kg, route intravenous; details: male; summary of the method: as §1
[10] = Drug excretion in castrated pig urine assessed as fraction of the dose excreted at 0.8 mg/kg administered as intrajejunal dose measured during 6 hrs sampling by UPLC-tandem mass spectrometry; type: ADME, organism-based, Sus scrofa; design: dose 0.8 mg/kg; details: male, read-out: Drug excretion
[11] = Cmax in castrated pig plasma withdrawn from hepatic vein at 0.8 mg/kg administered as intrajejunal dose by UPLC-tandem mass spectrometry; type: ADME, organism-based, Sus scrofa; design: dose 0.8 mg/kg; details: male; summary of the method: as §1

With CC(C)(C)NC(=O)[C@H]1CC[C@H]2[C@@H]3CC[C@H]4NC(=O)C=C[C@]4(C)[C@H]3CC[C@]12C [FINASTERIDE] as the compound, how does the fraction unbound [1] read?
The fraction unbound was 0.17.

What about the AUC(0-t) at 6 h [2] of the same compound?
The AUC(0-t) at 6 h was 4.2 µM·h.

And the Tmax [3]?
Its Tmax is 0.9 h.

What about the ka (Sus scrofa [4]) of the same compound?
Its ka is 19 h⁻¹.

And the Cmax [5]?
Its Cmax is 1300 nM.

What about the half-life [6] of the same compound?
Its half-life is 2.6 h.

What about the Ae [7] of the same compound?
Its Ae is 0.04 µmol.

And the ka (Sus scrofa [8])?
Its ka is 6 h⁻¹.

And the AUC(0-t) at 6 h [9]?
The AUC(0-t) at 6 h was 1.2 µM·h.

What about the dose excreted at 6 h [10] of the same compound?
The dose excreted at 6 h was 0.02%.

What about the Cmax [11] of the same compound?
The Cmax was 1000 nM.
